Measured values as given in ChEMBL document CHEMBL3745686 (Eur J Med Chem, 2016).
pIC50: −log10 of the molar value. Values belong to the compound of their own block, whether it stands above or below them. Active and inactive are the calls of the source. The rule behind the calls is not given here.

How the values were obtained:
Plasma [1] = experiment: Drug level in human plasma treated with P'1,P'4-di-(2 methylthio-5'-adenosine) P'1,P'4-dithio-P'2,P'3-chloromethylenetetraphosphate, sodium salt at 50 uM after 77 hrs by HPLC analysis; format: ADME, cell-free
Outline: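 Pooled heparinized human plasma, prewarmed 5 min at 37 °C, was spiked to 50 μM final from a saline stock and incubated at 37 °C. Aliquots were MeCN-precipitated, ultrafiltered (10K), dried, reconstituted in phosphate/EDTA pH 8.5, and run on C18 HPLC (isocratic 20% methanol, 50 mM phosphate pH 8.4, 10 mM EDTA, UV 273 nm). Diastereomer peak areas were internally normalized, with heat-denatured plasma and blank controls.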

Plasma [2] = experiment: Drug level in rat plasma treated with P'1,P'4-di-(2 methylthio-5'-adenosine) P'1,P'4-dithio-P'2,P'3-chloromethylenetetraphosphate, sodium salt at 50 uM after 77 hrs by HPLC analysis; format: ADME, cell-free
Outline: (§1)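 Frozen pooled heparinised rat or human plasma, thawed and warmed 5 min at 37 °C, spiked to 50 μM final compound (from 10 mM saline stock), held at 37 °C up to 77 h; heat-denatured plasma as chemical control; aliquots quenched with MeCN, ultrafiltered, dried, redissolved in pH 8.5 phosphate/EDTA; isocratic RP-HPLC, 273 nm; metabolites confirmed by reference compounds and LCMS; peak areas internally normalised.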

Platelet [3] = experiment: Anti-aggregatory activity in human platelet rich plasma assessed as inhibition of 20 uM ADP-induced platelet aggregation at 25 nM preincubated for 15 mins followed by ADP addition measured every 11 secs for 6 mins by 96-well microplate method; format: functional, cell-free
Platelet [4] = experiment: Anti-aggregatory activity in human platelet rich plasma assessed as inhibition of ADP-induced primary and secondary platelet aggregation preincubated for 15 mins followed by ADP addition and 10 secs shaking measured every 27 secs with 10 secs shaking by 96-well microplate method; format: functional, cell-free
Outline: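 PRP incubated with compound 15 min at 37 °C, aggregation started with 5 μM ADP and 10 s shaking; absorbance at 580 nm read every 27 s with 10 s shaking between reads; 100% set by platelet-poor plasma, 0% by PRP.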

[5] = target: P2Y purinoceptor 2 (Homo sapiens) (UniProt P41231); experiment: Effect on human P2Y2 receptor
Chain of P2Y purinoceptor 2 (Homo sapiens) (P41231 whole entry): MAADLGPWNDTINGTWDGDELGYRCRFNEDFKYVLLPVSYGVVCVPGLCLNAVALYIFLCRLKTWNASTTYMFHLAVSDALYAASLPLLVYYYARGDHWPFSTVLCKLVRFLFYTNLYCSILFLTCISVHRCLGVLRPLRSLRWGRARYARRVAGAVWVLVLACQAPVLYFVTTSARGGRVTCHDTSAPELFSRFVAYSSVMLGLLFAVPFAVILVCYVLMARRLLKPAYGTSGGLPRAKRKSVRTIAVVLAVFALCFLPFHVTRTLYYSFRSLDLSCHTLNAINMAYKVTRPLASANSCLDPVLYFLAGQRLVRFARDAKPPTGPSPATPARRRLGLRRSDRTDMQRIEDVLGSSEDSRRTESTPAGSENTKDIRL

Platelet [6] = experiment: Anti-aggregatory activity in human platelet rich plasma assessed as inhibition of ADP-induced platelet shape change; format: functional, cell-free
P2Y purinoceptor 12 [7] = target: T1, P2Y purinoceptor 12 (Homo sapiens, UniProt Q9H244); experiment: Agonist activity at human platelet P2Y12 receptor assessed as decrease in intra-platelet phosphorylated VASP by flow cytometric analysis
T1 sequence (Q9H244 whole entry): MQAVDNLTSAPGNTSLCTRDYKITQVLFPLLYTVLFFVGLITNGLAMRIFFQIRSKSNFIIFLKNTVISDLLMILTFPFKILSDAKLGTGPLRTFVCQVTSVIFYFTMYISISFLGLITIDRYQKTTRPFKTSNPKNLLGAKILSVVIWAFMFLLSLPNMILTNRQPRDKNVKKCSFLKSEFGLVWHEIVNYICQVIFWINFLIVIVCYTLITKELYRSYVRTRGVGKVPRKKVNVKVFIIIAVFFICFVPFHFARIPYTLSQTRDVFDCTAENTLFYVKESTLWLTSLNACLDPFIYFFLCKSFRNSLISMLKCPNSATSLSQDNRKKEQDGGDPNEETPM

Platelet [8] = experiment: Anti-aggregatory activity in human platelet rich plasma assessed as inhibition of 20 uM ADP-induced platelet aggregation at 100 nM preincubated for 15 mins followed by ADP addition measured every 11 secs for 6 mins by 96-well microplate method; format: functional, cell-free
P2Y purinoceptor 1 [9] = target: T2, P2Y purinoceptor 1 (Homo sapiens, UniProt P47900); experiment: Agonist activity at human platelet P2Y1 receptor assessed as increase in cytosolic calcium level by FLUO-4 staining based flow cytometric analysis; format: functional
T2 sequence (P47900 whole entry): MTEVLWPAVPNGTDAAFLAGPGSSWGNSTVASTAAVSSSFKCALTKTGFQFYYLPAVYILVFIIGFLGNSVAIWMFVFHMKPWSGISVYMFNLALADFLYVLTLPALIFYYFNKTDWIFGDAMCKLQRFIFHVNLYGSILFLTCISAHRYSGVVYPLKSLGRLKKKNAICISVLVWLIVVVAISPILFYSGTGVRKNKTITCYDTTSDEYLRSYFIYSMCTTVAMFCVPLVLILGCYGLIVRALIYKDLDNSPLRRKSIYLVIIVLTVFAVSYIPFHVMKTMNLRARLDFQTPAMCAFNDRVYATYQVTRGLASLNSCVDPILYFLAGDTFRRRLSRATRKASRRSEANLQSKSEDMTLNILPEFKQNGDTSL
Outline: (§2)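 Stimulus was extracellular Ca2+ uptake on 1 μM test compound (P2X1, scaled to 20 μM β,γ-CH2-ATP as 100%, selective P2Y1 inhibitor control), or 3 μM ADP (P2Y1 antagonism; omitted for agonism).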

[10] = target: T3, P2X purinoceptor 1 (Homo sapiens) (UniProt P51575); experiment: Agonist activity at human platelet P2X1 receptor assessed as increase in cytosolic calcium level at 1 uM by […] staining based flow cytometric analysis relative to beta,gamma-CH2-ATP; outline: as §2
T3 sequence (whole entry): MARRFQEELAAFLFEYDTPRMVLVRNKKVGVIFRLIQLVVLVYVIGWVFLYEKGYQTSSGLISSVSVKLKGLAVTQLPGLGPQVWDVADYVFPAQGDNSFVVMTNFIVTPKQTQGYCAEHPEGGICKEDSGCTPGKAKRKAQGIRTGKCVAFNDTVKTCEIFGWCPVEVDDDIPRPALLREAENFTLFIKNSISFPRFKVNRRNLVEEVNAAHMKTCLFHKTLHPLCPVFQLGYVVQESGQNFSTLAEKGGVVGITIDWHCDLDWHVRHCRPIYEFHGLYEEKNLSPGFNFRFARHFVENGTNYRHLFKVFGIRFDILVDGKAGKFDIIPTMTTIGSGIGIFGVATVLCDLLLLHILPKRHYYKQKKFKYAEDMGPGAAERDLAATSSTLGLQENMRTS

[11] = target: P2Y purinoceptor 6 (Homo sapiens) (UniProt Q15077); experiment: Effect on human P2Y6 receptor
Chain of P2Y purinoceptor 6 (Homo sapiens) (Q15077 whole entry): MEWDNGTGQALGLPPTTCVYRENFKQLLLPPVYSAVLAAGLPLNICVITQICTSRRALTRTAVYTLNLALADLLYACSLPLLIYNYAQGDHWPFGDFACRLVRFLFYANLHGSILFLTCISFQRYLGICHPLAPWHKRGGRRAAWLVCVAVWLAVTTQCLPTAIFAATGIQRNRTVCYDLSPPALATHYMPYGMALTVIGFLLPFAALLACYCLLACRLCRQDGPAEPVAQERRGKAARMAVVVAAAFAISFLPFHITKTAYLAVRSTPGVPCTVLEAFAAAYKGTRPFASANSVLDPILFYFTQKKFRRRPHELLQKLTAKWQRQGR

[12] = target: P2Y purinoceptor 4 (Homo sapiens) (UniProt P51582); experiment: Effect on human P2Y4 receptor
Chain of P2Y purinoceptor 4 (Homo sapiens) (P51582 whole entry): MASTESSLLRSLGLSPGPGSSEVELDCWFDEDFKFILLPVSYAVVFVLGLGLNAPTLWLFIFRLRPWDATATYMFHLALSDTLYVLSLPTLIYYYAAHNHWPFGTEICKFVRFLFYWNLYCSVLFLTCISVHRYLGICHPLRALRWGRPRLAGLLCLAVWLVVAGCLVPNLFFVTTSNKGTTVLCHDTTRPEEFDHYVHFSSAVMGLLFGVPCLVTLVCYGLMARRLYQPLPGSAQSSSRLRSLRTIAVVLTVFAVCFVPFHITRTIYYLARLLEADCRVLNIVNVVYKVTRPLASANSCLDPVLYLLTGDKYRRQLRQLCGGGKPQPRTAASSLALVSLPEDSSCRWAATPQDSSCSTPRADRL

Platelet [13] = experiment: Ratio of IC50 for inhibition of 20 uM ADP-induced human platelet aggregation for inhibition of 20 uM ADP-induced human platelet aggregation preincubated for 15 mins; format: functional
P2Y purinoceptor 1 [14] = target: T2, P2Y purinoceptor 1; experiment: Antagonist activity at human platelet P2Y1 receptor assessed as inhibition of ADP-induced increase in cytosolic calcium level by FLUO-4 staining based flow cytometric analysis; format: functional; outline: as §2
Platelet [15] = experiment: Anti-aggregatory activity in ADP-induced human platelet rich plasma assessed as P-selectin expression at 10 nM preincubated for 30 mins followed by 100 fold dilution by fluorescence assay; format: functional
Outline: (§3)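 Human PRP from aspirin/NSAID-free donors in 3.2% citrate; platelets pre-incubated 30 min with 10 nM compound, then diluted 100-fold in platelet-poor plasma with or without 10 nM compound, stimulated with ADP; surface activated GPIIb-IIIa and P-selectin read as mean fluorescence intensity; means ± SEM of 3 experiments.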

[16] = Anti-aggregatory activity in human platelet rich plasma assessed as inhibition of 20 uM ADP-induced P-selectin expression by fluorescence assay; format: functional, cell-free
Platelet [17] = experiment: Anti-aggregatory activity in ADP-induced human platelet rich plasma assessed as platelet surface activated GP2b-3a expression at 10 nM preincubated for 30 mins followed by 100 fold dilution by fluorescence assay; format: functional; outline: as §3
[18] = Anti-aggregatory activity in human platelet rich plasma assessed as inhibition of 20 uM ADP-induced platelet aggregation by optical aggregometric analysis; format: functional, cell-free
[19] = Anti-aggregatory activity in human platelet rich plasma assessed as inhibition of 20 uM ADP-induced platelet surface activated GP2b-3a expression by fluorescence assay; format: functional, cell-free
Plasma [20] = experiment: Drug metabolism in rat plasma assessed as MeSAMP(S) formation at 50 uM after 77 hrs by HPLC analysis; format: ADME, cell-free; outline: as §1
P2Y purinoceptor 12 [21] = target: T1, P2Y purinoceptor 12; experiment: Antagonist activity at human platelet P2Y12 receptor assessed as inhibition of ADP-mediated decrease in intra-platelet phosphorylated VASP by flow cytometric analysis
Plasma [22] = experiment: Half life in rat plasma at 50 uM measured at 1 to 4 hrs; format: ADME, cell-free
Plasma [23] = experiment: Half life in human plasma at 50 uM measured at 1 to 4 hrs; format: ADME, cell-free
Plasma [24] = experiment: Metabolic stability in human plasma assessed as first order elimination rate constant at 50 uM measured at 1 to 4 hrs; format: ADME, cell-free
Plasma [25] = experiment: Metabolic stability in rat plasma assessed as first order elimination rate constant at 50 uM measured at 1 to 4 hrs; format: ADME, cell-free
Plasma [26] = experiment: Metabolic stability in fresh rat plasma assessed as compound degradation at 50 uM after 24 hrs by HPLC analysis; format: ADME, cell-free
Plasma [27] = experiment: Drugmetabolism in human plasma assessed as MeSAMP(S) formation at 50 uM after 77 hrs by HPLC analysis; format: ADME, cell-free; outline: as §1
[28] = Anti-aggregatory activity in human platelet rich plasma assessed as inhibition of 20 uM ADP-induced platelet aggregation preincubated for 15 mins by optical aggregometric analysis; format: functional, cell-free
Plasma [29] = experiment: Drug metabolism in rat plasma assessed as MeSAdo formation at 50 uM after 77 hrs by HPLC analysis; format: ADME, cell-free; outline: as §1
[30] = Chemical stability in heat denaturated plasma (unknown origin); format: ADME, cell-free; outline: as §1
Plasma [31] = experiment: Drug metabolism in human plasma assessed as MeSAdo formation at 50 uM after 77 hrs by HPLC analysis; format: ADME, cell-free; outline: as §1
[32] = Half life in rat plasma; format: ADME, cell-free
[33] = Half life in human plasma at 0.7 uM; format: ADME, cell-free

Drug metabolism (Plasma [1]): metabolite_detected
Drug metabolism (Plasma [2]): metabolite_detected
Compound: CSc1nc(N)c2ncn([C@@H]3O[C@H](CO)[C@@H](O)[C@H]3O)c2n1

Compound: CSc1nc(N)c2ncn([C@@H]3O[C@H](COP(=O)(S)OP(=O)(O)C(Cl)P(=O)(O)OP(=O)(S)OC[C@H]4O[C@@H](n5cnc6c(N)nc(SC)nc65)[C@H](O)[C@@H]4O)[C@@H](O)[C@H]3O)c2n1 (mixture of isomers)
inhibition (Platelet [3]): Active
inhibition (Platelet [4]): Dose-dependent effect
Activity [5]: inactive
inhibition (Platelet [6]): Active
Activity (P2Y purinoceptor 12 [7]): inactive
inhibition (Platelet [8]): Active
Activity (P2Y purinoceptor 1 [9]): inactive
Activity [10]: 0.24%
Activity [11]: inactive
Activity [12]: inactive

Compound: CSc1nc(N)c2ncn([C@@H]3O[C@H](COP(=O)([S-])OP(=O)([O-])C(Cl)P(=O)([O-])OP(=O)([S-])OC[C@H]4O[C@@H](n5cnc6c(N)nc(SC)nc65)[C@H](O)[C@@H]4O)[C@@H](O)[C@H]3O)c2n1.[Na+].[Na+].[Na+].[Na+] (mixture of isomers)
Ratio IC50 (Platelet [13]): 50
pIC50 (P2Y purinoceptor 1 [14]): 5.67
Activity (Platelet [15]): 80%
pIC50 [16]: 9.22
Activity (Platelet [17]): 80%
pIC50 [18]: 5.59
pIC50 [19]: 8.96
Drug metabolism (Plasma [20]): metabolite_detected
pIC50 (P2Y purinoceptor 12 [21]): 6.66
t1/2 (Plasma [22]): 284 min
t1/2 (Plasma [23]): 1880 min
Kel (Plasma [24]): 0.0221 h⁻¹
Kel (Plasma [25]): 0.147 h⁻¹
Stability (Plasma [26]): Stable
Stability (Plasma [27]): Stable
pIC50 [28]: 7.20
Drug metabolism (Plasma [29]): metabolite_detected
Stability [30]: Stable
Drug metabolism (Plasma [31]): metabolite_detected

pIC50 (P2Y purinoceptor 1 [14]): 5.02
Activity (P2Y purinoceptor 12 [7]): inactive
Activity (P2Y purinoceptor 1 [9]): inactive
pIC50 [18]: 5.48
pIC50 (P2Y purinoceptor 12 [21]): 6.85
Activity [10]: 23.8%
pIC50 [28]: 7.27
Compound: CCSc1nc(N)c2ncn([C@@H]3O[C@H](COP(=O)([S-])OP(=O)([O-])C(Cl)P(=O)([O-])OP(=O)([S-])OC[C@H]4O[C@@H](n5cnc6c(N)nc(SCC)nc65)[C@H](O)[C@@H]4O)[C@@H](O)[C@H]3O)c2n1.[Na+].[Na+].[Na+].[Na+] (mixture of isomers)
Ratio IC50 (Platelet [13]): 50
inhibition (Platelet [6]): Active

half-life [32]: 2.99 min
half-life at 0.7 µM [33]: 2 min
Activity [10]: 198%
Compound: Nc1ncnc2c1ncn2[C@@H]1O[C@H](COP(=O)(O)OP(=O)(O)OP(=O)(O)OP(=O)(O)OC[C@H]2O[C@@H](n3cnc4c(N)ncnc43)[C@H](O)[C@@H]2O)[C@@H](O)[C@H]1O [DIADENOSINE TETRAPHOSPHATE]
